Experimental data as given in ChEMBL document CHEMBL3046951, “Volatile constituents from the leaves of Callicarpa japonica Thunb. and their antibacterial activities” (2004).

How the values were obtained:
Format in all cases: functional
Escherichia coli = test: Antimicrobial activity against Escherichia coli O157:H7 ATCC 43894 assessed as growth inhibition rate at 13.56 mg/l after 72 hr by spectrophotometry; details: O157:H7 ATCC 43894, 72 h, read-out: GI
Staphylococcus aureus = test: Antimicrobial activity against Staphylococcus aureus ATCC 25923 assessed as growth inhibition rate at 13.56 mg/l after 72 hr by spectrophotometry; details: ATCC 25923, 72 h, read-out: GI
Bacillus cereus = test: Antimicrobial activity against Bacillus cereus ATCC 11778 assessed as growth inhibition rate at 13.56 mg/l after 72 hr by spectrophotometry; details: ATCC 11778, 72 h, read-out: GI
Summary of the method: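 Pure volatile compounds (purity >95%; one at 90%) were tested against B. cereus ATCC 11778. The strain was grown at 30 °C in nutrient broth for 24 h, then subcultured for 18 h. Optical density was read in a Bioscreen C every 24 h for 72 h, with 10% Tween 80 as the control.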

Listeria monocytogenes = test: Antimicrobial activity against Listeria monocytogenes ATCC 19111 assessed as growth inhibition rate at 13.56 mg/l after 72 hr by spectrophotometry; details: ATCC 19111, 72 h, read-out: GI
Summary of the method: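 L. monocytogenes was grown at 30 °C in tryptic soy broth, subcultured for 18 h, and exposed to pure volatile compounds (>95% purity). Growth was followed by Bioscreen C optical density every 24 h for 72 h against a 10% Tween 80 control.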

Salmonella typhimurium = test: Antimicrobial activity against Salmonella enterica subsp. enterica serovar Typhimurium ATCC 14028 assessed as growth inhibition rate at 13.56 mg/l after 72 hr by spectrophotometry; details: ATCC 14028, 72 h, read-out: GI
Summary of the method: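 Salmonella Typhimurium ATCC 14028 grown in nutrient broth at 30 °C, precultured 24 h, then subcultured 1:100 for 18 h before testing. Single volatile compounds (>95% pure) were added. OD was read every 24 h over 72 h in a Bioscreen C, with 10% Tween 80 as the comparison control.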

Vibrio parahaemolyticus = test: Antimicrobial activity against Vibrio parahaemolyticus ATCC 33844 assessed as growth inhibition rate at 13.56 mg/l after 72 hr by spectrophotometry; details: ATCC 33844, 72 h, read-out: GI

Structure (SMILES): CCC/C=C/CO
- inhibition of growth at 13.56 µg/mL (Escherichia coli): 31.8%
- inhibition of growth at 13.56 µg/mL (Staphylococcus aureus): 29.5%
- inhibition of growth at 13.56 µg/mL (Bacillus cereus): 52.5%
- inhibition of growth at 13.56 µg/mL (Listeria monocytogenes): 19.2%
- inhibition of growth at 13.56 µg/mL (Salmonella typhimurium): 29.1%
- inhibition of growth at 13.56 µg/mL (Vibrio parahaemolyticus): 38.6%
